About 310 (0.097%) of roughly 320,000 compounds were called active. Shown is part of a subset that was picked to be rich in actives. Values without a mark were called inactive.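 Rule for the calls: active = mean replicate activation of at least 60% and every replicate at or above 60%; inconclusive = mean or all-replicate condition met, but not both; inactive = mean below 60% and not all replicates reaching 60%.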
test: activators of SR-BI mediated DiI-HDL uptake, primary screen, ldlA[mSR-BI] CHO cells, DiI fluorescence (AID 504775); conditions: 3 h, at 12.5 µM, hits give high values, 100 = double the neutral-control signal;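 note: 0% = median plate neutral-control signal and 100% = twice that signal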
Method in brief: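 Material: SR-BI-overexpressing, LDLR-lacking CHO cells; schedule: compound exposure 3 h, 37 °C; reagent: DiI-labelled HDL at 10 µg/mL final; technique: bottom-read fluorescence, 550/595 nm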

| SMILES | activation |
| --- | --- |
| O=C1OC(Oc2ccc(Br)cc2)(c2ccccc2)c2ccccc21 (centres undefined) | -0.981% |
| CCCOc1ccccc1C(=O)NCCCC(=O)O | 21.5% |
| COc1cc(C(=O)N2CCN(S(=O)(=O)c3ccc(C(C)C)cc3)CC2)ccc1OCC(=O)N1CCOCC1 | 10.9% |
| Oc1[nH]c2ccccc2c1N=Nc1c(F)c(F)c(F)c(F)c1F | -15.7% |
| CN(C)CCNC(=O)c1ccc(Cl)c2cc3ccccc3nc12 | 8.43% |
| NN=C(NN=Cc1ccccc1)c1ccccc1 | 1.04% |
| CCc1c(Nc2ccccc2C)nc(N)[nH]c1=O | -3.67% |
| Cc1ccc(C)c(S(=O)(=O)N(C)c2ccc(OC(=O)C3CCN(C(=O)c4ccc(F)cc4)CC3)cc2)c1 | -12.3% |
| COc1ccc(C2NCCCC2c2ccccc2)cc1 (centres undefined) | -26.9% |
| O=C(NN=Cc1ccccc1)c1ccccc1 | 4.39% |
| CCC(CC)c1nnc(NC(=O)C2=COCCO2)s1 | 9.84% |
| Cc1cc(C)c(C=NNc2nc3c([nH]2)c(=O)n(C)c(=O)n3C)c(C)c1 | 12.4% |
| NNc1cccc(C=Cc2ccccc2)cc1=O | -16.6% |
| CC1=CC(C)(C)Nc2ccc(OC(=O)CN3C(=O)C4CCCCC4C3=O)cc21 (centres undefined) | 9.46% |
| O=C(CCCCCCCC(=O)N1CCCCC1)N1CCCCC1 | 7.36% |
| NC(=O)C1(Nc2ccc([N+](=O)[O-])cc2)CCCC1 | -13.2% |
| O=C(NNC(=O)c1ccc2ccccc2c1)c1ccc(Cl)cc1 | 17.1% |
| COc1ccc(CNC(=O)COC(=O)C2=Cc3ccccc3OC2)cc1 | 3.54% |
| NC(=NC(=O)c1ccccc1)N1CCOCC1 | 1.4% |
| COc1ccc(CNCCCNCc2ccc(OC)c(OC)c2)cc1OC | 4.58% |
| COc1ccc(C2C(C(C)=O)=C(O)C(=O)N2Cc2cccnc2)cc1 (centres undefined) | 30% |
| CC(=O)OC1CCC2C3CCC4=C(CC(F)C(=O)C4)C3CCC12C (centres undefined) | -3.99% |
| CCCCN1CC(COCc2ccccc2)OCCS1(=O)=O (centres undefined) | 17.3% |
| O=C1CC(c2ccccc2)C(c2ccccc2)=NN1 (centres undefined) | 1.49% |

| SMILES | activation |
| --- | --- |
| COc1ccc(CCC(=O)Nc2ccc(Cl)c(S(=O)(=O)N3CCOCC3)c2)cc1OC | -60.3% |
| O=C(NCCc1ccccc1)c1c[nH]c2ccc(F)cc2c1=O | -17.9% |
| CC(C)C(c1nnnn1C1CCCCC1)N1CCN(C(=O)c2ccco2)CC1 (centres undefined) | 4.65% |
| CN(Cc1ccccc1)C(=O)c1ccc(NC2=NC3CS(=O)(=O)CC3S2)cc1 (centres undefined) | -2.73% |
| CC(=O)OC1CCC2(C)C(=CCC3C4CC(=O)N(O)C(=O)C4(C)CCC32)C1 (centres undefined) | 19% |
| NC(=O)c1ncn([C@@H]2O[C@H](CNCc3cnc(N4CCOCC4)s3)[C@@H](O)[C@H]2O)n1 | -12% |
| C#CCOCCOCCOCCNc1nc(N2CCN(C(=O)Cn3cc(CCO)nn3)CC2)nc(N2CCN(C(=O)Cn3cc(CCCN=C(N)N)nn3)CC2)n1 | 17.5% |
| COc1cccc2oc(CCc3ccccc3)cc(=O)c12 | 4.54% |
| O=C1NC(=O)C(CCc2ccccc2)(c2ccccc2)N1 (centres undefined) | 20.8% |
| Cc1ccc(Cn2c(C)c3cnn(CC(=O)NCCN4CCOCC4)c(=O)c3c2C)cc1 | -22.1% |
| Cc1cc(NC(=O)c2cc3ccccc3o2)no1 | 18.7% |
| CN(C)C(=S)N=c1ssc(=S)n1Cc1ccco1 | -0.753% |
| NS(=O)(=O)c1ccc(CNC(=S)NC(=O)c2ccco2)cc1 | 304% (active) |
| CCOC(=O)C(Cc1ccc(N)cc1)N1C(=O)c2ccccc2C1=O (centres undefined) | -16% |
| N=C1c2ccccc2-c2ccccc21 | 9.24% |
| CCOC(=O)[C@H]1[C@H]2COc3ccc(Cl)cc3[C@@H]2N2C(=O)c3cc(C)ccc3NC(=O)[C@@]12C | 5.05% |
| N#CCc1c[nH]c2ccc([N+](=O)[O-])cc12 | 13.4% |
| CC(C)(C)OC(=O)N(Cc1ccccc1)Cc1ccc(OCc2cccc(NC(=O)c3ccccc3)c2)cc1 | -30.4% |
| Cc1ccccc1N1CCN(C(=O)c2cccnc2)CC1 | 2.45% |
| CCOC(=O)c1c(C)[nH]c(C(=O)OCC(=O)N2CCCC2=O)c1C | 24.7% |
| COc1ccc(S(=O)(=O)N2CCC(C(=O)N3CCOCC3)CC2)cc1OC | 0.407% |
| CCOc1cc(C(=O)N(Cc2ccccc2)c2ccc(C)cc2)ccc1OCC(=O)N1CCOCC1 | -5.71% |
| Oc1ccc(-c2nc3ccccc3nc2-c2ccc(O)cc2O)c(O)c1 | -26% |
| Cc1ccc(S(=O)(=O)N2CCC(C(=O)N3CCCCCCC3)CC2)cc1 | -7.71% |

| SMILES | activation |
| --- | --- |
| Cc1ccc(S(=O)(=O)CCC(=O)OCC(=O)N(C)Cc2ccccc2)cc1 | 31.8% |
| CC(C)CN1CC(C)C(=O)N(c2ccccc2)C1=S (centres undefined) | 3.77% |
| OC(COc1ccccc1)CN1CCN(c2cccc(Cl)c2)CC1 (centres undefined) | -8.42% |
| C(#CCN1CCOCC1)CCCN1CCOCC1 | 16.4% |
| CCOC(=O)C1CCCN(C(=O)C2CCN(S(=O)(=O)c3ccc(Cl)c(C(F)(F)F)c3)CC2)C1 (centres undefined) | 22.7% |
| CCCN(CCC)CC(O)COc1ccccc1C(=O)Nc1ccccc1 (centres undefined) | 102% (active) |
| O=C(NCCc1ccccc1)c1cccc(NC(=O)c2ccccc2)c1 | -9.83% |
| CCCCOC(=O)c1[nH]c(C)c(C(=O)OC)c1C | 176% (active) |
| O=C1CC(C(=O)O)NC(=S)N1 (centres undefined) | 3.49% |
| COc1ccc(CC(=O)N[C@@H]2c3cc(OC)c(OC)cc3C[C@H]2OCc2ccccc2)cc1 | -26.8% |
| Cc1csc(NC(=O)C2=COCCO2)n1 | 11% |
| CC1C(C)N(C(=O)CCl)c2ccccc2N1C(=O)CCl (centres undefined) | 12% |
| COC1=CC(=O)OC(C)(c2ccccc2)C1 (centres undefined) | -8.07% |
| COc1ccc(S(=O)(=O)N2CCc3ccccc32)cc1C(=O)Nc1cc(S(C)(=O)=O)ccc1Cl | -27.5% |
| Cc1ccc(C(=O)O)c(NC=O)c1OCc1ccccc1 | 19.3% |
| NC(=S)NN=C1CCCC(C(F)(F)F)C1 (centres undefined) | -74% |
| NC(=O)c1ncn([C@@H]2O[C@H](CN=C3NS(=O)(=O)c4ccccc43)[C@@H](O)[C@H]2O)n1 | 74.1% (active) |
| CCCN(CC(=O)Nc1ccc(C(N)=O)cc1)CC(=O)Nc1ccccc1C | 13.5% |
| CC(=NNC(=S)N1CCCCCC1)c1ccccn1 | -22.4% |
| CCOc1ccc(CCNC(=O)COC(=O)C2CCN(S(=O)(=O)c3ccccc3)CC2)cc1OCC | -35% |
| CC1=CC(=NNS(=O)(=O)c2ccc([N+](=O)[O-])cc2)CC(C)(C)C1 | 27.7% |
| O=C(C[C@H]1C[C@H](C(=O)N2CCOCC2)[C@@]2(CCC3CCCC3)c3[nH]c4ccc(Cl)cc4c3CCN2C1=O)NCc1ccco1 | 82.2% (active) |
| CN(C(=O)c1ccc(NC(=O)Cc2cccc(NC(=O)C3CCN(C(=O)c4ccccc4)CC3)c2)cc1)C1CC1 | -15% |
| COC1C(CO)OC(n2cnc3c(=S)nc(N)[nH]c32)C1O (centres undefined) | 8.65% |

| SMILES | activation |
| --- | --- |
| O=c1[nH]c(=S)[nH]c(O)c1/C=C1\C=Nc2ccccc21 | 12.1% |
| O=C(NCc1ccccc1)c1cccc(NC(=O)C2CCCCC2)c1 | -0.488% |
| CN(C)C(=O)CCc1ccc2c3c([nH]c2c1)[C@]1(CCC2CCCC2)[C@@H](C(=O)N2CCOCC2)C[C@H](CC(=O)NCc2ccco2)C(=O)N1CC3 | 14.3% |
| O=C(C1=C(O)C(=O)N(Cc2ccccc2)C1c1cccnc1)c1ccco1 (centres undefined) | 66.5% (active) |
| CC(C)=CCc1ccc(O)c(=O)cc1C(C)C | -12.4% |
| O=C(CC1Sc2ccccc2NC1=O)NNc1ccc(Cl)c(Cl)c1 (centres undefined) | -45.6% |
| CCN1C[C@@H]2[C@@H]3C(=O)N(C)C(=O)[C@@H]3[C@](C)(C1=O)N2C(=O)c1ccccc1 | -27.8% |
| O=C(NCCc1ccccc1)c1ccc(NC2=NC3CS(=O)(=O)CC3S2)cc1 (centres undefined) | 85.7% (active) |
| C/C(=N\Nc1ccccc1)c1cccs1 | 13.7% |
| NC(=O)C1CCN(C(=O)c2cc(S(=O)(=O)N3CCN(c4ccccc4)CC3)ccc2Cl)CC1 | 3.45% |
| c1ccc2cc3c(NCCN4CCOCC4)ccnc3cc2c1 | 30.5% |
| O=S(=O)(O)c1cc2onnc2c2ccccc12 | 15.5% |
| CCCCC(=O)NC(c1ccc(OC)c(OC)c1)c1ccc2cccnc2c1O (centres undefined) | -3.38% |
| Cc1nc(N)sc1-c1ccccc1 | -11.1% |
| CCc1ccccc1NC(=O)CN(C)S(=O)(=O)c1ccc2c(c1)c(=O)n(C)c(=O)n2C | -3.85% |
| CC(=O)CSc1nc(CCc2ccccc2)c(C#N)c(=O)[nH]1 | 11% |
| COc1ccc(/C=C2/CCCc3ccccc3C2=O)cc1 | -12.7% |
| Nc1ccc2[nH]c(=S)sc2c1 | -5.72% |
| COc1ccc2nc(N3C(=O)C(O)=C(C(=O)c4ccco4)C3c3ccco3)sc2c1 (centres undefined) | 2.11% |
| NS(=O)(=O)c1ccc(NC(=O)COC(=O)c2ccco2)cc1 | -5.86% |
| CN(O)C(=S)c1ccccc1 | 24.5% |
| O=C(NN=CC=Cc1ccccc1)C(O)C(O)C(=O)NN=CC=Cc1ccccc1 (centres undefined) | -3.92% |

From PubChem BioAssay AID504775 (Broad Institute, 2011)
